In ChEMBL document CHEMBL5724801, “EUbOPEN Chemogenomics Library - Multiplex” (2024):
Where “and” joins values, the source holds several entries; their conditions need not be identical. Identical values can stand only once.

Tested on: Fibroblast
Experiment: Multiplex assay against human fibroblast
Assay type: toxicity, cell-based
Outline: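 Compound was added to live cells that had been stained at seeding with Hoechst33342, BioTracker Green Microtubule Cytoskeleton Dye, MitoTracker Red and Annexin V Alexa Fluor 680, and imaging followed on a CQ1 microscope at 37°C and 5% CO2. CellPathfinder machine-learning gating divided cells into Hoechst high-intensity objects or normal cells, normal cells into healthy, pyknosed or fragmented nuclei, and pyknosed cells into mitotic or apoptotic. Tubulin, mitochondrial-mass and membrane-permeability phenotypes are per cents of healthy-nucleus cells.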

[1] = 12 h, 1 µM, compound concentration 1 uM
[2] = 12 h, 10 µM, compound concentration 10 uM
[3] = 24 h, 1 µM, compound concentration 1 uM
[4] = 24 h, 10 µM, compound concentration 10 uM
[5] = 48 h, 1 µM, compound concentration 1 uM
[6] = 48 h, 10 µM, compound concentration 10 uM

For `O=C(Nc1c[nH]nc1-c1nc2cc(CN3CCOCC3)ccc2[nH]1)NC1CC1` [AT-9283], the “Population Apoptotic (%)” value [1] was 20% and 16.13%, the “Population Fragmented Nuclei (%)” value [1] was 9.94% and 5.09% and the “Population Healthy Nuclei (%)” value [1] was 62.43% and 80.56%. For the same compound, the “Population Hoechst High Intensity Objects (%)” value [1] was 0%, the “Population Membrane Permeable-Phenotype (%)” value [1] was 3.54% and 0.57% and the “Population Mitochondria Different-Phenotype (%)” value [1] was 14.16% and 13.22%. For the same compound, the “Population Mitotic Cells (%)” value [1] was 80% and 83.87%, the “Population Normal (%)” value [1] was 100% and the “Population Pyknosed Nuclei (%)” value [1] was 27.62% and 14.35%. For the same compound, the “Population Tubulin-Different-Phenotype (%)” value [1] was 24.78% and 24.71%, the “Total Cell Count” value [1] was 181 and 216 and the “Population Apoptotic (%)” value [2] was 30% and 36.21%. For the same compound, the “Population Fragmented Nuclei (%)” value [2] was 25% and 12.87%, the “Population Healthy Nuclei (%)” value [2] was 54.59% and 65.81% and the “Population Hoechst High Intensity Objects (%)” value [2] was 0%. For the same compound, the “Population Membrane Permeable-Phenotype (%)” value [2] was 19.63% and 13.41%, the “Population Mitochondria Different-Phenotype (%)” value [2] was 14.02% and 18.44% and the “Population Mitotic Cells (%)” value [2] was 70% and 63.79%. The “Population Normal (%)” value [2] was 100%, the “Population Pyknosed Nuclei (%)” value [2] was 20.41% and 21.32% and the “Population Tubulin-Different-Phenotype (%)” value [2] was 36.45% and 41.34%. The “Total Cell Count” value [2] was 196 and 272, the “Population Apoptotic (%)” value [3] was 8.33% and 17.86% and the “Population Fragmented Nuclei (%)” value [3] was 12.64% and 5.88%. The “Population Healthy Nuclei (%)” value [3] was 67.58% and 68.78%, the “Population Hoechst High Intensity Objects (%)” value [3] was 0% and the “Population Membrane Permeable-Phenotype (%)” value [3] was 6.5% and 2.63%. For the same compound, the “Population Mitochondria Different-Phenotype (%)” value [3] was 13.01% and 9.87%, the “Population Mitotic Cells (%)” value [3] was 91.67% and 82.14% and the “Population Normal (%)” value [3] was 100%. For the same compound, the “Population Pyknosed Nuclei (%)” value [3] was 19.78% and 25.34%, the “Population Tubulin-Different-Phenotype (%)” value [3] was 28.46% and 22.37% and the “Total Cell Count” value [3] was 182 and 221. For the same compound, the “Population Apoptotic (%)” value [4] was 38.98% and 73.44%, the “Population Fragmented Nuclei (%)” value [4] was 21.08% and 15.35% and the “Population Healthy Nuclei (%)” value [4] was 43.37% and 56.58%. The “Population Hoechst High Intensity Objects (%)” value [4] was 0%, the “Population Membrane Permeable-Phenotype (%)” value [4] was 23.61% and 16.28% and the “Population Mitochondria Different-Phenotype (%)” value [4] was 16.67% and 18.6%. For the same compound, the “Population Mitotic Cells (%)” value [4] was 61.02% and 26.56%, the “Population Normal (%)” value [4] was 100% and the “Population Pyknosed Nuclei (%)” value [4] was 35.54% and 28.07%. The “Population Tubulin-Different-Phenotype (%)” value [4] was 38.89% and 57.36%, the “Total Cell Count” value [4] was 166 and 228 and the “Population Apoptotic (%)” value [5] was 41.3% and 71.67%. The “Population Fragmented Nuclei (%)” value [5] was 16.56% and 16.58%, the “Population Healthy Nuclei (%)” value [5] was 54.14% and 51.34% and the “Population Hoechst High Intensity Objects (%)” value [5] was 0%. The “Population Membrane Permeable-Phenotype (%)” value [5] was 3.53% and 9.38%, the “Population Mitochondria Different-Phenotype (%)” value [5] was 11.76% and 7.29% and the “Population Mitotic Cells (%)” value [5] was 58.7% and 28.33%. For the same compound, the “Population Normal (%)” value [5] was 100%, the “Population Pyknosed Nuclei (%)” value [5] was 29.3% and 32.09% and the “Population Tubulin-Different-Phenotype (%)” value [5] was 23.53% and 35.42%. The “Total Cell Count” value [5] was 157 and 187, the “Population Apoptotic (%)” value [6] was 43.48% and 91.01% and the “Population Fragmented Nuclei (%)” value [6] was 26.71% and 24.14%. The “Population Healthy Nuclei (%)” value [6] was 44.72% and 32.02%, the “Population Hoechst High Intensity Objects (%)” value [6] was 0% and the “Population Membrane Permeable-Phenotype (%)” value [6] was 12.5% and 29.23%. The “Population Mitochondria Different-Phenotype (%)” value [6] was 18.06% and 23.08%, the “Population Normal (%)” value [6] was 100% and the “Population Pyknosed Nuclei (%)” value [6] was 28.57% and 43.84%. The “Population Tubulin-Different-Phenotype (%)” value [6] was 27.78% and 72.31% and the “Total Cell Count” value [6] was 161 and 203.

With `CC(C)C[C@H](CO)Nc1nc(S[C@@H](C)c2ccccc2)nc2nc(N)sc12` [AZD-8797] the “Population Apoptotic (%)” value [1] was 25% and 31%, the “Population Fragmented Nuclei (%)” value [1] was 23% and 22% and the “Population Healthy Nuclei (%)” value [1] was 62% and 55%. For the same compound, the “Population Hoechst High Intensity Objects (%)” value [1] was 1% and 4%, the “Population Mitochondria Different-Phenotype (%)” value [1] was 3% and 6% and the “Population Mitotic Cells (%)” value [1] was 75% and 68%. The “Population Normal (%)” value [1] was 98% and 95%, the “Population Pyknosed Nuclei (%)” value [1] was 13% and 21% and the “Population Tubulin-Different-Phenotype (%)” value [1] was 23% and 46%. For the same compound, the “Total Cell Count” value [1] was 146 and 92, the “Population Apoptotic (%)” value [2] was 38% and 36% and the “Population Fragmented Nuclei (%)” value [2] was 18% and 36%. For the same compound, the “Population Healthy Nuclei (%)” value [2] was 64% and 41%, the “Population Hoechst High Intensity Objects (%)” value [2] was 3% and 5% and the “Population Membrane Permeable-Phenotype (%)” value [2] was 0% and 10%. For the same compound, the “Population Mitotic Cells (%)” value [2] was 61% and 64%, the “Population Normal (%)” value [2] was 96% and 94% and the “Population Pyknosed Nuclei (%)” value [2] was 17% and 21%. For the same compound, the “Population Tubulin-Different-Phenotype (%)” value [2] was 46% and 66%, the “Total Cell Count” value [2] was 156 and 122 and the “Population Apoptotic (%)” value [3] was 44% and 31%. For the same compound, the “Population Fragmented Nuclei (%)” value [3] was 15% and 29%, the “Population Healthy Nuclei (%)” value [3] was 69% and 54% and the “Population Hoechst High Intensity Objects (%)” value [3] was 1% and 0%. For the same compound, the “Population Mitochondria Different-Phenotype (%)” value [3] was 1% and 3%, the “Population Mitotic Cells (%)” value [3] was 55% and 68% and the “Population Normal (%)” value [3] was 98% and 99%. For the same compound, the “Population Pyknosed Nuclei (%)” value [3] was 14% and 15%, the “Population Tubulin-Different-Phenotype (%)” value [3] was 24% and 46% and the “Total Cell Count” value [3] was 124 and 103. For the same compound, the “Population Apoptotic (%)” value [4] was 57% and 33%, the “Population Fragmented Nuclei (%)” value [4] was 21% and 42% and the “Population Healthy Nuclei (%)” value [4] was 66% and 38%. The “Population Hoechst High Intensity Objects (%)” value [4] was 1% and 2%, the “Population Membrane Permeable-Phenotype (%)” value [4] was 0% and 8% and the “Population Mitochondria Different-Phenotype (%)” value [4] was 15% and 25%. For the same compound, the “Population Mitotic Cells (%)” value [4] was 42% and 66%, the “Population Normal (%)” value [4] was 98% and 97% and the “Population Pyknosed Nuclei (%)” value [4] was 12% and 19%. For the same compound, the “Population Tubulin-Different-Phenotype (%)” value [4] was 38% and 85%, the “Total Cell Count” value [4] was 168 and 126 and the “Population Apoptotic (%)” value [5] was 50% and 47%. The “Population Fragmented Nuclei (%)” value [5] was 25% and 30%, the “Population Healthy Nuclei (%)” value [5] was 60% and 48% and the “Population Hoechst High Intensity Objects (%)” value [5] was 1% and 4%. The “Population Membrane Permeable-Phenotype (%)” value [5] was 1% and 4%, the “Population Mitochondria Different-Phenotype (%)” value [5] was 1% and 4% and the “Population Mitotic Cells (%)” value [5] was 50% and 52%. The “Population Normal (%)” value [5] was 98% and 95%, the “Population Pyknosed Nuclei (%)” value [5] was 13% and 20% and the “Total Cell Count” value [5] was 135 and 95. The “Population Apoptotic (%)” value [6] was 60% and 35%, the “Population Fragmented Nuclei (%)” value [6] was 25% and 45% and the “Population Healthy Nuclei (%)” value [6] was 65% and 40%. The “Population Hoechst High Intensity Objects (%)” value [6] was 2% and 1%, the “Population Membrane Permeable-Phenotype (%)” value [6] was 0% and 12% and the “Population Mitochondria Different-Phenotype (%)” value [6] was 13% and 18%. The “Population Mitotic Cells (%)” value [6] was 40% and 64%, the “Population Normal (%)” value [6] was 97% and 98% and the “Population Pyknosed Nuclei (%)” value [6] was 9% and 14%. For the same compound, the “Population Tubulin-Different-Phenotype (%)” value [6] was 35% and 89% and the “Total Cell Count” value [6] was 168 and 121.
